Here are results for 5 compounds from ChEMBL document CHEMBL1124262, “Cardiotonic agents. Synthesis and inotropic activity of a series of isoquinolin-3-ol derivatives” (J Med Chem, 1988).

In test [1] the test system is Canis familiaris. The test is described as follows: 50% increase in contractile force in one to three anesthetized dogs administered intravenously. The following applies: Canis lupus familiaris, iv. It counts as functional. The essentials: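 Anesthetized dogs (one to three). Compound is infused iv in three to four stepwise increasing doses, each over 5 min once the previous effect has peaked. Contractile force is recorded with a Walton Brodie strain gauge on the right ventricle. The dose (μg/kg) giving a 50% rise over control CF is read from the dose-response curve, graphically (n < 3) or by linear regression (n ≥ 3).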

Test [2] concerns Canis familiaris. As to the kind of experiment: Change in heart contractile force of anaesthetized, open chest dogs following 0.875 mg/kg i.v. administration. The test is classed as functional, Canis lupus familiaris. The following applies: route intravenous. The essentials:
(§1)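 Anesthetized open-chest dogs, one drug per animal. Compound is in DMF diluted to 10% in saline, or given as the HCl salt in saline. It is infused into the femoral vein by pump at 0.58-2.2 mL/min in 3-4 stepwise cumulative doses, each over 5 min after the prior peak. Readings are CF by right-ventricle strain gauge, dP/dtmax by Millar LV catheter, HR by cardiotachometer and MAP from femoral artery, as % change from predrug control.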

Test [3] concerns Canis familiaris. The test is described as follows: Percent change in mean arterial blood pressure (MAP) in anesthetized open chest dogs iv administration at 0.875 mg/kg. It counts as functional, Canis lupus familiaris. The essentials: as §1
For test [4], the system named is Canis familiaris. As to the kind of experiment: Change in left ventricular pressure of anaesthetized, open chest dogs following 0.875 mg/kg i.v. administration. The test is classed as functional, Canis lupus familiaris, Heart left ventricle. The following applies: route intravenous. The essentials: as §1
Test [5] deals with Canis familiaris. As to the kind of experiment: Percent change in heart rate (HR) in anesthetized open chest dogs after a iv dose of 0.875 mg/kg. The test is classed as functional, Canis lupus familiaris. The essentials: as §1
The target of test [6] is Phosphodiesterase 3 (Homo sapiens, UniProt Q14432+Q13370). The test is described as follows: Inhibition of phosphodiesterase fraction III in anesthetized open chest dogs. The test is classed as functional, Canis lupus familiaris. The note with it: target entry is the homologue from another species. The gist of the method: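 Enzyme is dog heart PDE-III, the third DEAE-cellulose fraction eluted at 800 mM sodium acetate. Compounds are tested at 0.01–1000 μM with 0.25 μM cAMP containing [³H]cAMP, in 0.05 M Tris-HCl pH 7.4 with 5 mM MgCl2. The reaction is stopped by heat, then snake venom converts product to adenosine. [³H]adenosine is counted by scintillation after Dowex separation. IC50 comes from ≥2 determinations, each in duplicate.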

The subject of test [7] is Canis familiaris. As to the kind of experiment: Percent change in heart rate (HR) in anesthetized open chest dogs after a iv dose of 0.375 mg/kg. It counts as functional, Canis lupus familiaris. The gist of the method: as §1
Test [8] relates to Canis familiaris. The test is described as follows: Percent increase in contractile force (CF) in anesthetized open-chest dogs iv administration of 0.375 mg/kg. The test is classed as functional, Canis lupus familiaris. The gist of the method: (§2)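 Anesthetized open-chest dogs. After a right thoracotomy, contractile force was recorded by a Walton Brodie strain gauge sutured to the right ventricle at 100 g baseline tension. Compound was given iv by infusion pump into a femoral vein, one drug per animal, in three to four stepwise increasing doses. Each dose ran over 5 min, starting once the previous dose's effect peaked. Values are % increase over predrug control vs cumulative mg/kg dose.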

Test [9] deals with Canis familiaris. The test is described as follows: Percent change in mean arterial blood pressure (MAP) in anesthetized open chest dogs iv administration at 0.375 mg/kg. It counts as functional, Canis lupus familiaris. The essentials: as §1
Test [10] has as its system Canis familiaris. The test is described as follows: Percent change in left ventricular pressure (dP/dtmax) in anesthetized dog after iv administration at 0.375 mg/kg. The test is classed as functional, Canis lupus familiaris, Heart left ventricle. The essentials: as §1
In test [11] the test system is Canis familiaris. As to the kind of experiment: Percent change in heart rate (HR) in anesthetized open chest dogs after a iv dose of 0.925 mg/kg. It counts as functional, Canis lupus familiaris. The essentials:
as §1

Test [12] relates to Canis familiaris. As to the kind of experiment: Percent increase in contractile force (CF) in anesthetized open-chest dogs iv administration of 0.925 mg/kg. The test is classed as functional, Canis lupus familiaris. The gist of the method:
as §2

The test system of test [13] is Canis familiaris. As to the kind of experiment: Percent change in mean arterial blood pressure (MAP) in anesthetized open chest dogs iv administration at 0.9250 mg/kg. It counts as functional, Canis lupus familiaris. The note with it: dose 0.925 mg/kg. The gist of the method:
as §1

The test system of test [14] is Canis familiaris. As to the kind of experiment: Percent change in left ventricular pressure (dP/dtmax) in anesthetized dog after iv administration at 0.925 mg/kg. It counts as functional, Canis lupus familiaris, Heart left ventricle. The essentials: as §1
Test [15] concerns Canis familiaris. As to the kind of experiment: Percent change in heart rate (HR) in anesthetized open chest dogs after a iv dose of 1 mg/kg. The test is classed as functional, Canis lupus familiaris. The gist of the method: as §1
Test [16] concerns Canis familiaris. As to the kind of experiment: Percent change in heart rate (HR) in anesthetized open chest dogs after a iv dose of 0.025 mg/kg. It counts as functional, Canis lupus familiaris. The essentials:
as §1

Test [17] deals with Canis familiaris. The test is described as follows: Percent increase in contractile force (CF) in anesthetized open-chest dogs iv administration of 0.025 mg/kg. It counts as functional, Canis lupus familiaris. The essentials:
as §1

The subject of test [18] is Canis familiaris. The test is described as follows: Percent change in mean arterial blood pressure (MAP) in anesthetized open chest dogs iv administration at 1 mg/kg. It counts as functional, Canis lupus familiaris. The essentials: as §1
Test [19] has as its system Canis familiaris. The test is described as follows: Percent change in mean arterial blood pressure (MAP) in anesthetized open chest dogs iv administration at 0.025 mg/kg. It counts as functional, Canis lupus familiaris. The gist of the method: as §1
Test [20] concerns Canis familiaris. The test is described as follows: Contractile force in anesthetized open chest dogs id administration at 1.00 mg/kg. The test is classed as functional, Canis lupus familiaris. The following applies: route intraduodenal. The essentials: (§3)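 Anesthetized open-chest dogs. A 10-mL bolus is injected into the duodenum through a catheter placed 2 cm distal to the pylorus. Contractile force is measured with a Walton Brodie strain gauge sutured to the right ventricle, at a baseline tension of 100 g, and monitored continuously. Results are given as % increase from predrug control against cumulative dose.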

Test [21] concerns Canis familiaris. The test is described as follows: Percent increase in left ventricular pressure (dP/dtmax) of anesthetized dog after id administration at 1 mg/kg. It counts as functional, Canis lupus familiaris, Heart left ventricle. The following applies: route intraduodenal. The gist of the method:
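Anesthetized open-chest dogs. Left ventricular pressure was measured by Millar catheter and dP/dtmax derived. Compound was given as a 10-mL bolus into the duodenum through a catheter placed 2 cm distal to the pylorus via flank incision. Dissolved in DMF diluted to 10% in saline, or as HCl salt in saline. Response is % change over predrug control, monitored continuously.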

Test [22] relates to Canis familiaris. The test is described as follows: Percent change in left ventricular pressure (dP/dtmax) in anesthetized dog after iv administration at 0.025 mg/kg. The test is classed as functional, Canis lupus familiaris, Heart left ventricle. The essentials: as §1
In test [23] the test system is Canis familiaris. As to the kind of experiment: Change in heart rate of anaesthetized, open chest dogs following 0.875 mg/kg i.v. administration. It counts as functional, Canis lupus familiaris. The note with it: route intravenous. The gist of the method: as §1
Test [24] has as its system Canis familiaris. As to the kind of experiment: Percent change in heart rate (HR) in anesthetized open chest dogs after a iv dose of 10 mg/kg. The test is classed as functional, Canis lupus familiaris. The gist of the method:
as §1

For test [25], the system named is Canis familiaris. The test is described as follows: Percent change in left ventricular pressure (dP/dtmax) in anesthetized dog after iv administration at 10 mg/kg. The test is classed as functional, Canis lupus familiaris, Heart left ventricle. The essentials:
as §1

The test system of test [26] is Canis familiaris. The test is described as follows: Percent increase in contractile force (CF) in anesthetized open-chest dogs id administration of 10 mg/kg. It counts as functional, Canis lupus familiaris. The note with it: route intraduodenal. The essentials: as §3
For test [27], the system named is Canis familiaris. The test is described as follows: Percent change in mean arterial blood pressure (MAP) in anesthetized open chest dogs iv administration at 10 mg/kg. It counts as functional, Canis lupus familiaris. The essentials: as §1
Test [28] relates to Canis familiaris. The test is described as follows: Percent change in mean arterial blood pressure (MAP) in anesthetized open chest dogs iv administration at 0.8750 mg/kg. The test is classed as functional, Canis lupus familiaris. The following applies: dose 0.875 mg/kg. The essentials:
as §1

The structures appear in SMILES notation.

As for `COc1cc(OC)c2c(C)nc(O)cc2c1`, the ED50 (as a rule, the midpoint of the dose-response relation) in test [1] amounted to 0.375 mg/kg. The Increase is recorded as 91% in test [2] and 62% in [4]. Moreover, the Change is listed as -18% in test [3] and 13% in [5]. In addition, the IC50 (usually the concentration that inhibits the measured activity by half) in test [6] was 80 µM.
Turning to `COc1cc2c(C)nc(OC(C)=O)c(Br)c2cc1OC`, the Change in [7] is on record as 15%; in test [9], -33%. Moreover, the Increase in [8] was found to be 117%; in test [10], 60%.
With `COc1ccc2c(C)nc(O)cc2c1`, the Change in test [11] is 8%; in test [13], 0%. Further, the ED50 in test [1] came to 0.6 mg/kg. Also, the values for the Increase in [12] and in [14] were 65% and 56%, respectively. The compound also registered an IC50 in [6] of 160 µM.
Take `CCc1c(O)nc(C)c2cc(OC)c(OC)cc12`: the Change in test [15] is reported as 22%; in test [16], 13%; in [18] it was -22%; in [19], -12%. This compound also came in with an ED50 in test [1] of 0.012 mg/kg. For the same compound, the Increase in test [17] is listed as 143%; in test [20] it was 132%; in test [21], 92%; in [22] it was 98%. In [6], the IC50 came to 2 µM.
With `COC(=O)CCc1c(O)nc(C)c2cc(OC)c(OC)cc12`, the Change in test [23] was 34%; in [24], 12%; in [27] it was -11%; in test [28], -12%. Also, the Increase in [25] is listed as 52%; in test [26] it was 105%; in [2], 140%; in test [4], 78%. In test [1], this compound registered an ED50 of 0.165 mg/kg. The same compound returned an IC50 in [6] of 35 µM.
